Published values collected from several papers.
Each line is one published result; the experiments were not run side by side.
CDK14: Cyclin-dependent kinase 14 (CDK14, Homo sapiens, UniProt O94921)
CDK14 with cyclin Y: Cyclin-dependent kinase 14, with cyclin Y (CDK14, Homo sapiens, UniProt O94921)

CCCCC(=O)Nc1ccc(-c2ccc3ncn(CCC)c(=O)c3c2)cn1
remaining binding (CDK14; binding; competition with immobilised ligand; 0.5 µM): 100%

COc1ccc2oc(-c3ccc4nc(N)oc4c3)c/c(=N\c3ccccc3NC(=O)CCN)c2c1
remaining binding (CDK14 with cyclin Y; binding; 1 µM): 100%

CO[C@@H]1[C@H](N(C)C(=O)c2ccccc2)C[C@H]2O[C@]1(C)n1c3ccccc3c3c4c(c5c6ccccc6n2c5c31)C(=O)NC4
inhibition (CDK14; enzyme activity; inhibitor; 1 µM): 0%

CN1CCN(C(=O)c2ccc(NC(=O)Nc3ccc(N(C)c4ccnc(Nc5ccc(CS(C)(=O)=O)cc5)n4)cc3)cc2)CC1
remaining binding (CDK14; binding; competition with immobilised ligand; 1 µM): 81%

C1=C/COCc2cc(ccc2OCCN2CCCC2)Nc2nccc(n2)-c2cccc(c2)COC/1
remaining signal (CDK14; cell-free assay; 0.1 µM): 87%

Cc1ccc(NC(=O)c2ccnc(C(F)(F)F)c2)cc1-c1cc(OCCO)nc(N2CCOCC2)c1
remaining binding (CDK14; binding; competition with immobilised ligand; 1 µM): 100%

CC(C)S(=O)(=O)c1ccc2nccc(Nc3ccc4sc(C5CCCC5)nc4c3)c2c1
activity vs control (CDK14 with cyclin Y; enzyme activity; inhibitor; 1 µM): 110%

CC#CC(=O)N1CCC[C@H]1c1nc(-c2ccc(C(=O)Nc3ccccn3)cc2)c2c(N)nccn12
inhibition (CDK14; enzyme activity; inhibitor; 1 µM): 4%
